Hits are enriched below; roughly 4.1% of the tested compounds scored in any of these assays.
RGS4 act: potentiators or activators of RGS4 | actives 0.92% (n = 310,000) | HEK293 M3R/inducible RGS4, carbachol calcium flux Fluo4; hits give low values | B-score at 10 µM | AID 463111;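 active = B-score of the integrated calcium signal more than 4 SD below the library mean, with starting fluorescence not abnormally high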;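 note: negative B-score means reduced calcium response which marks RGS4 activation or potentiation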
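System – HEK293 FlpIn-TREx cells, stable M3R, doxycycline-inducible RGS4 · Reagent – ECmax carbachol challenge · Times – compound preincubation 20 min at room temperature before agonist · Technique – Fluo4 fluorescence kinetic imaging of calcium · Measure – B score of integrated Fluo4 ratio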
RGS4 inh: human RGS4 inhibition | P49798 | actives 0.45% (n = 310,000) | AID 463165 | B-score at 10 µM | HEK293 M3R/RGS4 inducible, Fluo-4 calcium flux; hits give high values; triggered by carbachol at its EC20;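 active = B-score, a plate-corrected calcium signal, over three deviations above library mean, with baseline fluorescence within five deviations of library mean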;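 note: RGS4 expression induced by doxycycline in cells with stable M3 receptor; B-score is computed from the integrated fluorescence ratio over baseline after carbachol; higher B-score means a larger calcium signal and so more RGS4 inhibition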
Target sequence (P49798 whole entry, looked up): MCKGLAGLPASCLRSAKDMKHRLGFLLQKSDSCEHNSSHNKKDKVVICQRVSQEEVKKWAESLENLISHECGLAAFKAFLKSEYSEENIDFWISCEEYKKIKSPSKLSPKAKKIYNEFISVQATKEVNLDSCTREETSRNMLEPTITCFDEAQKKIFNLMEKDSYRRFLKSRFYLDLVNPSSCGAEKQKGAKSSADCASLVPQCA
MrgX1 antag: blocks BAM8-22 activation of human MrgX1 receptor; Q96LB2; B-score at 10 µM; actives 1.3% (n = 310,000); MRGX1-HEK293 calcium flux, Fluo-4, BAM8-22 antagonism; hits give low values;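 active = calcium-response B-score plate-corrected more than 3 library SD below zero, starting fluorescence within 5 deviations, no agonist response on first addition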;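 note: peak minus trough fluorescence over baseline after final BAM8-22 challenge near maximal dose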
MrgX1 allo act: allosterically activates human MrgX1 receptor signaling | MrgX1-HEK293, Fluo-4 calcium flux, FDSS; hits give high values | B-score at 10 µM | actives 0.63% (n = 310,000);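 active = plate-corrected calcium response at least 3 library SD above typical, normal starting fluorescence, not activating the receptor alone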;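 note: compound read alongside a low EC10 to EC30 dose of BAM8-22 agonist; peak minus trough fluorescence over baseline measured at the second addition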
MrgX1 ag: human MrgX1 receptor agonism, primary screen | MrgX1-HEK293 cells, Fluo-4 calcium fluorescence, agonist mode; hits give high values | B-score at 10 µM | actives 0.44% (n = 310,000) | AID 588627;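 active = calcium response B-score plate-corrected fluorescence ratio at least 3 library SD, with starting fluorescence B-score inside 5 SD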
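Test system: HEK293 cells stably expressing human MrgX1 receptor; amount: 15,000 cells per well; doses: compound delivered in addition one of three; times: overnight plating before 1 h dye loading; detection: Fluo-4 NW calcium-flux fluorescence, kinetic read; read-out basis: B-scored fluorescence response ratio; controls: positive and negative controls per plate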
Kir21 block: blocks the mouse Kir2.1 inward-rectifier potassium channel | B-score at 10 µM | actives 0.85% (n = 310,000) | HEK293-Kir2.1, FluxOR thallium flux fluorescence; hits give low values | P35561;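 active = fluorescence ratio B-score at or below minus 3 SD of library scores, with starting-brightness B-score within 2 SD, cut at about -4.2 in these data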;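 note: channel flux triggered by added potassium and thallium sulfate stimulus; B-score of peak minus minimum fluorescence over baseline after thallium stimulus; more negative B-score means stronger Kir2.1 block with less thallium influx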
Large screens that a line does not name were inactive.

CCCCC[C@H](O)/C=C/[C@H]1CCC(=O)[C@@H]1CCCCCCC(=O)N1CCCCC1CO (some centres undefined)	RGS4 act -8.5, MrgX1 ag 48
Cc1ccc(C#N)c(SCc2cccc(Br)c2)n1	none
COc1ccc(/C=C2\SC(=S)N(NS(=O)(=O)c3ccccc3)C2=O)c(OC)c1	RGS4 act -7.46, MrgX1 antag -8.67
COC(=O)C1=C(C)N(C)C(C)=C(C(=O)OC)C1c1ccncc1	none
COc1ccc(/C=C(/NC(=O)c2ccc(Br)cc2)C(=O)N2CCOCC2)cc1	none
COc1cc(/C=C(\C#N)c2ccccn2)cc(OC)c1O	MrgX1 ag 51
Nc1cc(Cl)ccc1C(=O)OCC(=O)NC1CCS(=O)(=O)C1 (centres undefined)	none
Clc1ccc(SCc2cc(-c3ccc(Cl)cc3)on2)cc1	RGS4 act -8
Cc1cccc(C)c1OCc1cc(C(=O)N2CCC(C3CCCCC3)C2)no1 (centres undefined)	RGS4 act -7.6
CCOc1ccc(CN(C(=O)c2cc3ccccc3oc2=O)C2CCS(=O)(=O)C2)cc1 (centres undefined)	none
C=CCNCCCOc1ccc(C(C)(C)c2ccccc2)cc1	Kir21 block -8.6
O=C(c1ccco1)N1C(=O)c2cccc3c(S(=O)(=O)N4CCCC4)ccc1c23	none
Clc1ccc(SCCOCCN2CCc3ccccc3C2)cc1	Kir21 block -8.5
O=C(NCCCN1CCCC1)c1ccc2c(c1)N(Cc1cccc(Cl)c1)C(=O)c1ccccc1S2=O (centres undefined)	none
COc1cccc(-c2cc(C(=O)N3CCN(c4ncccn4)CC3)c3ccccc3n2)c1	RGS4 act -7
N#Cc1ccc(CSc2nnc(Cc3cccs3)n2Cc2ccco2)cc1	Kir21 block -6.1
COc1cnn(C(C)(C)C)c(=O)c1Cl	none
COc1cc(NC(=O)c2sc3ncn(CC(=O)N4CCCC(C)C4)c(=O)c3c2C)cc(OC)c1OC (centres undefined)	none
CCN(CC)CCSc1nc2ccccc2c(=S)n1-c1ccccc1	RGS4 act -8
CC(C)=CCC/C(C)=C/CC(C)(C)CNCCN1CCNCC1	Kir21 block -8.2
C=CCn1c(=N)n(CC(O)COc2ccccc2OC)c2ccccc21 (centres undefined)	none
CCCSc1nnc(Sc2nnnn2-c2ccccc2)s1	none
CN(Cc1ccccc1)S(=O)(=O)c1ccc(S(=O)(=O)N(Cc2ccc(F)cc2)C2CCCC2)cc1	MrgX1 antag -4.6
CCCCCOC(=O)Cn1c(=O)oc2ccccc21	none
O=c1nc2n(c3cccc(Cl)c13)CCCCC2	none
Cc1ccc2nc(Nc3ccc(C)c(Cl)c3)c3nncn3c2c1	none
CN(C)S(=O)(=O)N(CC(=O)NCCSCc1ccc(Cl)cc1)c1ccccc1	MrgX1 antag -7.8
CC(=O)NN1C(=O)/C(=C\c2ccc(C)cc2)SC1=S	none
COC(=O)N/N=C\c1cccc(OC(=O)c2cccs2)c1	none
COc1cc(/C=C/C(=O)NC(=O)c2ccccc2O)ccc1O	MrgX1 allo act 12.4
Cc1nn2c(N3CCCC3)cc(C(C)C)nc2c1-c1ccccc1	RGS4 act -7.1
C=CC[C@H]1CC(Cc2ccccc2)=C[C@H](CC=C)N1	Kir21 block -6.5
O=S(=O)(Cc1ccccc1)N=Nc1c(O)[nH]c2ccc(Br)cc12	MrgX1 allo act 10
Cc1ccccc1Nc1cc(C)c2c(O)cccc2n1	Kir21 block -7.2
O=C1/C(=C/C=C/c2ccco2)SC(=S)N1NS(=O)(=O)c1ccccc1	MrgX1 allo act 7.9 (no result: RGS4 act, RGS4 inh, Kir21 block)
Cc1cc(=O)[nH]c(SCC(=O)Nc2ccc(F)cc2)c1C#N	none
CCN(CC(=O)NCc1ccc(Cl)cc1)C(=O)CSc1ccc(F)cc1	Kir21 block -4.5
C=CCN=c1scc(-c2ccccc2)n1/N=C/c1ccccn1	MrgX1 allo act 14
O=C1NC(=S)S/C1=C\c1coc2ccccc2c1=O	MrgX1 allo act 7.6

Assay outcomes: PubChem, Johns Hopkins Ion Channel Center
